Source: ChEMBL document CHEMBL3046445, “Steroid conjugates: Synthesis and preliminary biological testing of pro-juvenoids” (2010)

What was measured:
[1] = test system: Pyrrhocoris apterus; assay: Inhibition of metamorphosis in freshly molted Pyrrhocoris apterus (red firebug) fourth-instar nymph assessed as compound dose per individual causing reduction in metamorphosis by oral drinking assay; type: functional
How it was run: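 Drinking assay: compound in acetone was added to distilled water with Tween-80 at 0.025, 0.25, 2.5 and 25 per microlitre. It was offered in cotton-plugged glass vials at the end of the fourth nymphal instar, with the acetone/water/Tween-80 mixture as reference. Ten insects per concentration, three replicates, 25 ± 0.5 °C, 16L:8D, 50 ± 5% RH. Metamorphosis inhibition was scored morphologically after the last ecdysis.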

[2] = test system: Pyrrhocoris apterus; assay: Inhibition of metamorphosis in freshly molted Pyrrhocoris apterus (red firebug) fifth-instar nymph assessed as compound dose per individual causing reduction in metamorphosis by topical screening test; type: functional
How it was run: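 Topical application with a Burkhard microapplicator; acetone alone served as the reference treatment. Ten insects per dose, three replicates. Insects were held in Petri dishes at 25 ± 0.5 °C, 16L:8D, 50 ± 5% RH, and checked daily. The degree of metamorphosis inhibition was scored morphologically after the next molt. ID-50 per individual was computed from linear regression tested by ANOVA.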

Compound	ID50 [1] [µg]	ID50 [2] [µg]
CCOC(=O)NCCOc1ccc(C[C@@H]2CCCC[C@@H]2OC(=O)CCC(=O)O[C@H]2CC[C@@]3(C)C(=CC[C@H]4[C@@H]5CC[C@H]([C@H](C)/C=C/[C@@H](CC)C(C)C)[C@@]5(C)CC[C@@H]43)C2)cc1	4.989	0.0185
CCOC(=O)NCCOc1ccc(C[C@H]2CCCC[C@@H]2OC(=O)CCC(=O)O[C@H]2CC[C@@]3(C)C(=CC[C@H]4[C@@H]5CC[C@H]([C@H](C)/C=C/[C@@H](CC)C(C)C)[C@@]5(C)CC[C@@H]43)C2)cc1	>25	>5
CCOC(=O)NCCOc1ccc(C[C@@H]2CCCC[C@@H]2OC(=O)CC[C@@H](C)[C@H]2CC[C@H]3[C@@H]4[C@H](OC=O)C[C@@H]5C[C@H](OC=O)CC[C@]5(C)[C@H]4C[C@H](OC=O)[C@]23C)cc1	0.051	0.094
CCOC(=O)NCCOc1ccc(C[C@H]2CCCC[C@@H]2OC(=O)CC[C@@H](C)[C@H]2CC[C@H]3[C@@H]4[C@H](OC=O)C[C@@H]5C[C@H](OC=O)CC[C@]5(C)[C@H]4C[C@H](OC=O)[C@]23C)cc1	6.153	1.775
CCOC(=O)NCCOc1ccc(C[C@@H]2CCCC[C@@H]2OC(=O)CC[C@@H](C)[C@H]2CC[C@H]3[C@@H]4[C@H](OC=O)C[C@@H]5C[C@H](O)CC[C@]5(C)[C@H]4C[C@H](OC=O)[C@]23C)cc1	0.423	0.062
CCOC(=O)NCCOc1ccc(C[C@H]2CCCC[C@@H]2OC(=O)CC[C@@H](C)[C@H]2CC[C@H]3[C@@H]4[C@H](OC=O)C[C@@H]5C[C@H](O)CC[C@]5(C)[C@H]4C[C@H](OC=O)[C@]23C)cc1	>25	>5
CCOC(=O)NCCOc1ccc(C[C@H]2CCCC[C@@H]2O)cc1 (relative stereo)	0.5	0.71
CCOC(=O)NCCOc1ccc(C[C@@H]2CCCC[C@@H]2O)cc1 (relative stereo)	0.0012	0.001
COC(C)(C)CCC[C@H](C)C/C=C/C(C)=C/C(=O)OC(C)C [METHOPRENE]	0.41	0.01
CCOC(=O)NCCOc1ccc(Oc2ccccc2)cc1 [PHENOXYCARB]	0.2	0.09
CC(COc1ccc(Oc2ccccc2)cc1)Oc1ccccn1 (configuration not stated) [PYRIPROXYFEN]	25	2.3
